Bioassay records (PubChem)
Compounds with a hit are over-represented: about 4.3% of the library has one in this group of screens.
Dyrk1A ADPGlo: inhibitors of rat Dyrk1A kinase. Q63470. ADP-Glo luminescence, NFATc1 peptide. inhibition, % at 12.5 µM. 310,000 compounds, 0.43% hits. AID 504441; in the data active means inhibition above about 50%;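 further: plate controls were vehicle with enzyme for no effect and no enzyme for full effect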
Rtt109 HAT inh: blocks Candida albicans Rtt109/Vps75 acetyltransferase activity. purified Rtt109/Vps75, ThioGlo CoA-SH fluorescence, 4 h. AID 540336. inhibition, % at 34.9 µM. 330,000 compounds, 0.16% hits;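 active means inhibition of at least 50% in every replicate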
Target sequence (Q5AAJ8 whole entry, looked up): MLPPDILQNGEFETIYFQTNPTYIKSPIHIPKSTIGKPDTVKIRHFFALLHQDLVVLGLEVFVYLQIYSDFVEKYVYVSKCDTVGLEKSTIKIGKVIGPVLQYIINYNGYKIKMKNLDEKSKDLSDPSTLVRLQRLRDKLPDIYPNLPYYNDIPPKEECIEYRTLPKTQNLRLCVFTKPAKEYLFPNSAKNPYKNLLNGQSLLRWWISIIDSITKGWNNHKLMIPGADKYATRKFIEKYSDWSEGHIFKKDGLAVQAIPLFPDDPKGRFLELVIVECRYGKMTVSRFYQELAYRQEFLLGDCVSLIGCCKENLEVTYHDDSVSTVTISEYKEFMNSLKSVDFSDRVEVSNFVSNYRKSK
CAL PDZ FP-1: human CAL PDZ-peptide interaction inhibition; Q9HD26; 330,000 compounds, 0.02% hits; AID 504414; inhibition, % at 20 µM; purified CAL PDZ, TMR-peptide fluorescence polarization, 1 h;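 active means highest replicate inhibition of at least 40%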;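 further: plate controls were DMSO neutral control wells for no effect and unlabeled competitor peptide control wells for full effect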
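Control set: unlabelled peptide and DMSO controls / Material: purified CerCALP PDZ construct / Timing: 1 h incubation at room temperature before polarization reading / Doses: 20 µM, one dose / Detection: fluorescence polarization (mP)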
CAL PDZ FP-2: inhibitors of human CAL PDZ peptide binding. Q9HD26. purified CAL PDZ, TMR-peptide fluorescence polarization, 1 h. inhibition, % at 24.9 µM. 300,000 compounds, 0.92% hits. AID 602252;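 active means mean inhibition of at least 30% with at least half of replicates also reaching 30%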;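 further: 0% = DMSO neutral control and 100% = excess unlabeled competitor peptide PRC23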
ALR H2O2 inh: blocks human ALR sulfhydryl oxidase activity; inhibition, % (test concentration not listed); purified ALR, DTT oxidation, H2O2 HRP-luminol luminescence; AID 485317; 290,000 compounds, 3.8% hits; P55789;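 active means mean replicate inhibition above about 79%, with every replicate also reaching it, limit read from the data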
Target sequence (P55789 whole entry, looked up): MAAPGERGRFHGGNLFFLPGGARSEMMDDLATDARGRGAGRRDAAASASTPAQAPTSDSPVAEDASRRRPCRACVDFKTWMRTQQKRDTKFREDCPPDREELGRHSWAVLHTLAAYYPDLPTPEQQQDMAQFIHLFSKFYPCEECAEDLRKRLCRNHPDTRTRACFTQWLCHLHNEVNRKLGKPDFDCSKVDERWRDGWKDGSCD
Dyrk1A artifact: ADP-Glo luciferase interference, Dyrk1A counter-screen; ADP-Glo luciferase artifact assay, no Dyrk1A, luminescence; AC50, µM (highest dose often 12 µM), inactives show top-dose activity change, negative = inhibition; 1,300 tested, under 10 active; shares compounds with Dyrk1A ADPGlo;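 active means fitted half-maximal dose AC50 no more than ten times the top valid tested dose, with luminescence dropping as dose rises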
Starred values were filed as active, the others as inactive; ? = inconclusive; nt = no result given.

SMILES	Dyrk1A ADPGlo	Rtt109 HAT inh	CAL PDZ FP-1	CAL PDZ FP-2	ALR H2O2 inh	Dyrk1A artifact
O=C(CCC(=O)N1CCN(c2ccc(C(F)(F)F)cn2)CC1)c1cccs1	nt	2	1	-2	-3	nt
Oc1ccc(Nc2nc(-c3ccccc3)nc3ccccc23)cc1	86*	-4	0	-3	98*	8%
O=C1CS/C(=N/N=C2CCCC2)N1	-2	26	-2	0	1	nt
COC(=O)/C=C/CC(C)OS(N)(=O)=O (stereo not drawn)	2	-9	2	-4	-1	nt
Cc1c(CC(=O)O)c(=O)oc2c(C)c(OCc3c(F)cccc3Cl)ccc12	-1	-5	nt	-6	12	nt
CC(=O)c1ccc(NC(=O)C[n+]2ccc(N(C)C)cc2)cc1	7	4	0	-2	-16	nt
N#Cc1c(N)n(C2OC(CO)C(O)C2O)c2ncnc(N)c12 (stereo not drawn)	95*	0	-1	0	nt	9%
O=C(/C=C/c1ccccc1)Nc1cccc(C(=O)NC2CC2)c1	63*	2	-2	-1	nt	8%
Oc1ccc2ccc3[nH]cnc3c2c1	80*	4	0	-2	100*	11%
CSc1nc(O)c(/C=C2\C=Nc3ccccc32)[nH]1	57*	5	-1	-6	61	8%
CC1OC(Oc2c(-c3cc(O)c(O)c(O)c3)oc3cc(O)cc(O)c3c2=O)C(O)C(O)C1O (stereo not drawn)	14	8	-1	-1	nt	nt
Cc1nc2ccccc2c(C)c1CC(=O)N(C)CC(=O)Nc1cccc(F)c1	2	-6	-1	-4	-1	nt
COc1c(OC(C)=O)c(=O)n2c3ccccc3c3ccnc1c32	36	-22	-3	-4	-1	nt
S=C(NCCCN1CCOCC1)NC1CC1	nt	0	0	0	-30	nt
O=C1C(C=NCc2ccncc2)=C(O)c2ccccc21	66*	13	0	-4	-30	10%
CN1/C(=N\O)c2cccc3cccc1c23	66*	-61	-1	-1	?	10%
CC(C)NC(=O)/C(=C/c1cn(-c2ccccc2)nc1-c1cccc([N+](=O)[O-])c1)NC(=O)c1ccccc1	-3	6	0	5	-3	nt
COc1ccc(S(=O)(=O)N(C)C)cc1NC(=O)CCNC(=O)c1ccccc1OC	3	2	0	0	nt	nt
O=C(Nc1ccc2cn[nH]c2c1)c1ccccc1F	54*	-4	-1	85*	-22	10%
Cc1csc(Nc2cccc3ccccc23)n1	10	5	-2	-4	2	nt
Nc1cc2c([N+](=O)[O-])cccc2o1	60*	3	-2	2	85*	8%
Cc1cccc(CNc2ncnc3ccc(-c4ccoc4)cc23)c1	66*	-3	-3	-5	5	14%
CC(=O)Nc1c(O)nc(SCC(=O)N2CCCCC2)[nH]c1=O	1	9	0	-4	nt	nt
CC1(C2CC2)NC(=O)N(CC(=O)Nc2ccccc2F)C1=O (stereo not drawn)	1	6	0	-4	nt	nt
CC(C)CSc1ncnc2c1oc1nc3c(cc12)COC(C)(C)C3	-2	-1	-3	nt	-3	nt
SMILES	Dyrk1A ADPGlo	Rtt109 HAT inh	CAL PDZ FP-1	CAL PDZ FP-2	ALR H2O2 inh	Dyrk1A artifact
COCC(C)NC(=O)c1cc(-c2cccc(OC)c2)on1 (stereo not drawn)	3	-15	2	nt	-5	nt
CCOC(=O)C1CCCN(c2c(N3CCN(C4CCCCC4)CC3)c(=O)c2=O)C1 (stereo not drawn)	60*	12	0	nt	4	6%
CC1CCC(NC(=O)c2cc(S(=O)(=O)N3CCCCC3)c[nH]2)CC1 (stereo not drawn)	57*	3	0	nt	7	8%
COc1cccc(C(=O)c2sc(NC(C)C)nc2N)c1	53*	17	0	-1	39	7%
O=C(CCCc1ccccc1)NCCc1ccc(F)cc1	4	-9	0	7	nt	nt
Nc1nc2ccc([N+](=O)[O-])cc2[nH]1	55*	0	0	0	0	7%
Cc1ccc2c(c1)N(C(=O)CCC(=O)NC1CCCCCC1)CC(C)O2 (stereo not drawn)	0	-7	-1	5	-1	nt
Cc1noc(NS(=O)(=O)c2ccc(N/C=C\C(=O)c3ccc(Br)cc3)cc2)c1C	63*	27	0	nt	53	7%
O=[N+]([O-])c1cc(/C=N/O)ccc1N1CCCC1	50*	-2	-3	-1	92*	9%
CC1(C)C=Cc2cc3ccc(=O)oc3cc2O1	59*	0	1	-1	68	6%
CNC(=S)N(Cc1ccc(Cl)cc1)Cc1cccs1	nt	-1	-1	-1	-13	nt
O=C1C=C(c2ccc3c(c2)OCO3)CCC1	66*	0	0	-3	nt	9%
CN(C)c1ccccc1C(=O)N1CCCC(C(=O)c2ccc3ccccc3c2)C1 (stereo not drawn)	nt	6	-2	-2	-12	nt
CC(C)COP(=O)(c1ccc(N(C)C)cc1)C(O)c1ccccc1 (stereo not drawn)	1	9	0	-2	11	nt
COc1cc(C(C)=O)ccc1Oc1ncnc2c1cnn2-c1ccccc1	62*	15	-3	-3	-8	8%
O=C(CSc1nc(-c2ccco2)cc(C(F)(F)F)n1)NCCCn1ccnc1	58*	26	-2	nt	2	8%
Cc1ccc(-c2cc(C(F)(F)F)c(C#N)c(=O)[nH]2)cc1	3	-2	-3	1	0	nt
COc1cc(-c2cc(=O)c3c(O)c(OC)c(OC)c(O)c3o2)ccc1O	80*	5	-1	-1	99*	7%
Cc1nc2ccc3[nH]snc3c2n1	55*	-7	-1	nt	-28	7%
CCC1(C)Cc2ccccc2-c2[nH][nH]c(=O)c21 (stereo not drawn)	47	36	-2	-4	35	nt
O=C1NC(=S)N/C1=C/c1cccc([N+](=O)[O-])c1	4	4	0	-7	1	nt
CC(C)CC(NC(=O)C1CCC(C)CC1)C(=O)Nc1ccc2c(c1)OCCO2 (stereo not drawn)	56*	-23	-1	nt	-2	12%
CNc1nc2c(N)ncnc2n1[C@H]1O[C@@H](CO)[C@H](O)[C@@H]1O	91*	1	-2	-4	-2	8%
Cc1sc2nc(SCC(=O)C(C)(C)C)n(Cc3ccco3)c(=O)c2c1C	6	1	12	-5	-7	nt
Cc1cc(C)cc(NC(=O)CSc2nc3c(c(=O)[nH]2)CN(Cc2ccc(F)cc2)CC3)c1	-4	-3	-1	0	-32	nt
COC(=O)CSc1[nH]c(=O)cc(C)c1C#N	5	1	0	-3	-16	nt
Cc1ccc(SCc2cn3ccccc3n2)cc1	1	-7	-1	2	7	nt
COCCCNC(=O)CN(c1cc(Cl)ccc1OC)S(C)(=O)=O	-3	-2	-2	-2	-1	nt
Cc1cc(C)n2nc(Sc3ncccc3[N+](=O)[O-])nc2n1	nt	nt	nt	nt	-8	nt
